The values that follow come from ChEMBL document CHEMBL3856209, “Novel pyrazolopyridine derivatives as potential angiogenesis inhibitors: Synthesis, biological evaluation and transcriptome-based mechanistic analysis” (Eur J Med Chem, 2016).

Common to all, as to type: functional, Homo sapiens
The subject of experiment [1] is HUVEC. Put plainly: Effect on SND1-IT1 gene expression in serum-starved HUVEC after 24 hrs by microarray analysis relative to control.
In experiment [2] the test system is HUVEC. Put plainly: Effect on HINT3 gene expression in serum-starved HUVEC after 24 hrs by microarray analysis relative to control. Summed up:
(§1)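 Confluent, serum-starved HUVEC (pooled from 3–5 donors, passage ≤4) treated with 2 μM compound or vehicle with 2.5% FBS for 6 h or 24 h. Total RNA hybridized to Illumina Human-HT12 arrays. Data were background-corrected, vst-transformed and rsn-normalized. Hits called by moderated paired t-test versus DMSO-treated cells, p < 0.05 and log2 fold change >|0.5|.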

The test system of experiment [3] is HUVEC. Put plainly: Effect on MAP1B gene expression in serum-starved HUVEC after 24 hrs by microarray analysis relative to control. The method, boiled down: (§2)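 Serum-starved confluent HUVEC (pooled from 3–5 donors, passage ≤4) were treated with 2 μM compound or vehicle in 2.5% FBS for 6 h or 24 h, and total RNA was isolated. Hybridization was on Illumina Human-HT12. Data were processed with bgAdjust, vst and rsn normalization. Changes versus DMSO were called by moderated paired t-test at p < 0.05 and |log2 fold change| > 0.5.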

The test system of experiment [4] is HUVEC. Put plainly: Effect on ZAK gene expression in serum-starved HUVEC after 24 hrs by microarray analysis relative to control.
For experiment [5], the system named is HUVEC. Put plainly: Effect on SLC30A7 gene expression in serum-starved HUVEC after 24 hrs by microarray analysis relative to control.
Experiment [6] relates to HUVEC. Put plainly: Effect on MBNL2 gene expression in serum-starved HUVEC after 6 hrs by microarray analysis relative to control. Summed up: as §2
Experiment [7] relates to HUVEC. Put plainly: Effect on CKS1B gene expression in serum-starved HUVEC after 6 hrs by microarray analysis relative to control. Summed up: (§3)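 Serum-starved confluent HUVEC treated with 2 μM compound or DMSO in 2.5% FBS for 6 h or 24 h; RNA hybridized to Illumina Human-HT12 arrays. Data background-corrected, vst-transformed and rsn-normalized. Differential probes called by moderated paired t-test (limma) at p < 0.05 and log2 fold change >|0.5| vs DMSO.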

The subject of experiment [8] is HUVEC. Put plainly: Effect on CKS2 gene expression in serum-starved HUVEC after 24 hrs by microarray analysis relative to control. The method, boiled down:
as §1

Experiment [9] relates to HUVEC. Put plainly: Effect on CD46 gene expression in serum-starved HUVEC after 6 hrs by microarray analysis relative to control. Summed up:
as §3

The test system of experiment [10] is HUVEC. Put plainly: Effect on TP53INP2 gene expression in serum-starved HUVEC after 6 hrs by microarray analysis relative to control.
Experiment [11] concerns HUVEC. Put plainly: Effect on AURKA gene expression in serum-starved HUVEC after 24 hrs by microarray analysis relative to control. Summed up:
(§4)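 Confluent serum-starved HUVEC (primary, pooled from 3–5 donors, passage ≤4) treated with 2 μM compound or DMSO vehicle in 2.5% FBS for 6 h or 24 h. Total RNA hybridized to Illumina Human-HT12 arrays, background-corrected, vst-transformed and rsn-normalized. Differential expression versus DMSO by moderated paired t-test (p < 0.05, |log2 fold change| > 0.5).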

Experiment [12] deals with HUVEC. Put plainly: Effect on RNA5S9 gene expression in serum-starved HUVEC after 24 hrs by microarray analysis relative to control.
Experiment [13] has as its system HUVEC. Put plainly: Effect on SQLE gene expression in serum-starved HUVEC after 24 hrs by microarray analysis relative to control.
The subject of experiment [14] is HUVEC. Put plainly: Effect on CYP26B1 gene expression in serum-starved HUVEC after 6 hrs by microarray analysis relative to control. Summed up:
as §1

Experiment [15] relates to HUVEC. Put plainly: Effect on PODXL gene expression in serum-starved HUVEC after 24 hrs by microarray analysis relative to control. Summed up: as §2
For experiment [16], the system named is HUVEC. Put plainly: Effect on GINS2 gene expression in serum-starved HUVEC after 6 hrs by microarray analysis relative to control. The method, boiled down:
as §1

The subject of experiment [17] is HUVEC. Put plainly: Effect on ZMAT3 gene expression in serum-starved HUVEC after 6 hrs by microarray analysis relative to control.
The subject of experiment [18] is HUVEC. Put plainly: Effect on KIF4A gene expression in serum-starved HUVEC after 24 hrs by microarray analysis relative to control. Summed up:
as §2

For experiment [19], the system named is HUVEC. Put plainly: Effect on AFAP1L1 gene expression in serum-starved HUVEC after 6 hrs by microarray analysis relative to control. Summed up:
as §4

In experiment [20] the test system is HUVEC. Put plainly: Effect on LPIN1 gene expression in serum-starved HUVEC after 24 hrs by microarray analysis relative to control.
Experiment [21] deals with HUVEC. Put plainly: Effect on TMEM154 gene expression in serum-starved HUVEC after 24 hrs by microarray analysis relative to control.
Experiment [22] relates to HUVEC. Put plainly: Effect on HAVCR2 gene expression in serum-starved HUVEC after 6 hrs by microarray analysis relative to control. Summed up: as §4
The test system of experiment [23] is HUVEC. Put plainly: Effect on RDH11 gene expression in serum-starved HUVEC after 24 hrs by microarray analysis relative to control.
Experiment [24] deals with HUVEC. Put plainly: Effect on GRPEL2 gene expression in serum-starved HUVEC after 6 hrs by microarray analysis relative to control. The method, boiled down:
as §1

The test system of experiment [25] is HUVEC. Put plainly: Effect on INSIG1 gene expression in serum-starved HUVEC after 6 hrs by microarray analysis relative to control. The method, boiled down:
as §1

Experiment [26] has as its system HUVEC. Put plainly: Effect on CCNA2 gene expression in serum-starved HUVEC after 6 hrs by microarray analysis relative to control. The method, boiled down: as §3
Experiment [27] has as its system HUVEC. Put plainly: Effect on ITGA10 gene expression in serum-starved HUVEC after 24 hrs by microarray analysis relative to control. Summed up:
as §1

For experiment [28], the system named is HUVEC. Put plainly: Effect on KRT18P55 gene expression in serum-starved HUVEC after 6 hrs by microarray analysis relative to control. Summed up: as §2
Experiment [29] deals with HUVEC. Put plainly: Effect on HAVCR2 gene expression in serum-starved HUVEC after 24 hrs by microarray analysis relative to control. The method, boiled down: as §4
Experiment [30] concerns HUVEC. Put plainly: Effect on LSS gene expression in serum-starved HUVEC after 24 hrs by microarray analysis relative to control. The method, boiled down: as §2
Experiment [31] concerns HUVEC. Put plainly: Effect on KIF4A gene expression in serum-starved HUVEC after 6 hrs by microarray analysis relative to control.
The subject of experiment [32] is HUVEC. Put plainly: Effect on TGFBI gene expression in serum-starved HUVEC after 24 hrs by microarray analysis relative to control.
For experiment [33], the system named is HUVEC. Put plainly: Effect on FEN1 gene expression in serum-starved HUVEC after 24 hrs by microarray analysis relative to control. Summed up:
as §4

The subject of experiment [34] is HUVEC. Put plainly: Effect on SMC4 gene expression in serum-starved HUVEC after 24 hrs by microarray analysis relative to control.
Experiment [35] has as its system HUVEC. Put plainly: Effect on ANGPTL4 gene expression in serum-starved HUVEC after 6 hrs by microarray analysis relative to control. The method, boiled down: as §3
Experiment [36] relates to HUVEC. Put plainly: Effect on ACSS2 gene expression in serum-starved HUVEC after 6 hrs by microarray analysis relative to control. Summed up: as §3
Experiment [37] concerns HUVEC. Put plainly: Effect on TMEM154 gene expression in serum-starved HUVEC after 6 hrs by microarray analysis relative to control.
The subject of experiment [38] is HUVEC. Put plainly: Effect on RACGAP1 gene expression in serum-starved HUVEC after 6 hrs by microarray analysis relative to control.
For experiment [39], the system named is HUVEC. Put plainly: Effect on UACA gene expression in serum-starved HUVEC after 6 hrs by microarray analysis relative to control.
The test system of experiment [40] is HUVEC. Put plainly: Effect on EIF3CL gene expression in serum-starved HUVEC after 24 hrs by microarray analysis relative to control. Summed up: as §4

In the case of `COc1ccc(Cn2nc(-c3ccccc3)c3cc(Nc4ccc(N5CCN(C)CC5)cc4)nc(N4CCNCC4)c32)cc1`, the values for the log2FC in [1] and in experiment [2] were 0.603 and 0.6699, respectively.

Regarding `COc1ccc(Cn2nc(-c3ccccc3)c3cc(Cl)nc(N4CCNCC4)c32)cc1`, the log2FC in experiment [3] was -0.053; in experiment [4], 0.0198; in experiment [5], 0.0778; in [6], 0.2488; in experiment [7], -0.0514; in experiment [8] it was -0.5724.

With `COc1ccc(Cn2nc(-c3ccccc3)c3cc(Nc4ccc(N5CCN(C)CC5)cc4)nc(N4CCN(C)CC4)c32)cc1`, the “fold change (FC)” value in experiment [9] is 0.3593; in [11] it was -0.6725; in experiment [19], 0.0116; in [22] it was 0.9139; in experiment [24] it was 0.2207; in [25], 1.0454. In addition, the “fold change (FC)” value in experiment [29] was -0.7422; in [31] it was 0.0285; in [33] it was -0.6; in [36], 0.2037; in experiment [37], 0.2897; in experiment [39] it was 0.2427. The “fold change (FC)” value in [40] is -0.1982. In addition, the log2FC is 0.0911 in [10]; 0.0013 in experiment [12]; 1.0535 - 1.1624 in [13]; -0.3941 in experiment [14]; 0.6696 in experiment [15]; -0.1389 in [16]. The log2FC was 0.5844 in experiment [17]; -0.5756 in experiment [18]; 0.8618 in experiment [20]; 0.8028 in [21]; 0.6682 in experiment [23]; -0.1788 in [26]. For the same compound, the log2FC is given as 0.5991 in experiment [27]; -0.0175 in experiment [28]; 1.6178 in experiment [30]; -0.9058 in [32]; -0.5117 in experiment [34]; -0.3836 in experiment [35]. The compound further had a log2FC in experiment [38] of -0.171.
